High-throughput results: PubChem, several laboratories
A selection: hits, their analogues and other compounds. The true share with any hit is near 1.2%.
HKDC1 inhibitor = inhibitors of human hexokinase HKDC1; Q2TB90; AID 493160; recombinant HKDC1, G6PDH/diaphorase resazurin coupled fluorescence; inhibition, % at 20 µM; 340,000 compounds, 0.16% hits;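 active means inhibition above about 35% when tested at 20 µM, limit read from the data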;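 further: plate controls were DMSO wells with enzyme for no effect and DMSO wells lacking enzyme for full effect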
Target sequence (Q2TB90 whole entry, looked up): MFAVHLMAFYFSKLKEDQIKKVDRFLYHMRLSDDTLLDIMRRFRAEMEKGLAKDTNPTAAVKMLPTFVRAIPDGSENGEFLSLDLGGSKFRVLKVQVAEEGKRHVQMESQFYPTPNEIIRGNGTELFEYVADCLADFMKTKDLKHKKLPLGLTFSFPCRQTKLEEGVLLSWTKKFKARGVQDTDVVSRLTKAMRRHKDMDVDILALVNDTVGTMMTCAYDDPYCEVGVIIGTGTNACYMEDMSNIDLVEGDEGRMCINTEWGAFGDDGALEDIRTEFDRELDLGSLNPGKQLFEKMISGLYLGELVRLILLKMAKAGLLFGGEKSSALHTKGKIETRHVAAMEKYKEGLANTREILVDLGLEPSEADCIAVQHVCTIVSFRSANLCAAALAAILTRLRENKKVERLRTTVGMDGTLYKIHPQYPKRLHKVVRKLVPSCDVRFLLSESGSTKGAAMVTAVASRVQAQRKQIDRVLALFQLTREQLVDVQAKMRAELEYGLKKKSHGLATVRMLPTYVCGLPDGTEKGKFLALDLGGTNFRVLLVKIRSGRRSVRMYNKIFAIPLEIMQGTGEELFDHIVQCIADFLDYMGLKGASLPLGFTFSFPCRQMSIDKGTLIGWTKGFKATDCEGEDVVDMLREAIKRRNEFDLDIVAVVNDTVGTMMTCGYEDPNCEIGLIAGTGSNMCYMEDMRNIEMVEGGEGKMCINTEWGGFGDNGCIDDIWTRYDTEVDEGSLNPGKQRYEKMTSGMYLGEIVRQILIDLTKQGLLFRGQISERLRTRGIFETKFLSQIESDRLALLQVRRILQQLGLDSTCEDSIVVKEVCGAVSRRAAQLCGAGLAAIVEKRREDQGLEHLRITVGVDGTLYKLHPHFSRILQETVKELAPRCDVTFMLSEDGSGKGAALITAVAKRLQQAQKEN
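Assay system – recombinant HKDC1 (HK5) hexokinase enzyme, produced in-house · Input – HKDC1 at 5 µg/mL · Reagent – glucose plus 1 mM ATP as hexokinase substrates · Timing – 90 min reaction incubation at room temperature, dark · Measured by – G6PDH/diaphorase-coupled fluorescence, 1 mM NADP, 100 µM resazurin, 525/613 nm · Benchmarks – DMSO-enzyme wells negative, buffer-substituted wells positive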
Tb hexokinase = blocks Trypanosoma brucei hexokinase 1 activity; recombinant TbHK1, G6PDH-coupled NADH A340; inhibition, % at 10 µM; 220,000 compounds, 0.11% hits; AID 1430;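 active means inhibition of 50% or more in the single-dose primary screen; inactive means inhibition below 50%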
HSV replic up = HSV replication enhancement; HSV replication augmentation in cells, fold increase; maximum fold increase; 220,000 compounds, 0.005% hits; in the data active means maximum fold increase above about 1.5; tested in PC3 cells
PERK inhibitor = human PERK inhibition, primary cell-based screen | Q9NZJ5 | CHO PERK-DD fusion, SEAP luminescence translation reporter | inhibition, % at 5.6 µM | 220,000 compounds, 0.17% hits;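 active means inhibition above the mean inhibition of all tested compounds plus 3 SD, set separately per screening campaign, cut at about 2.9% in these data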;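 further: PERK kinase domain activated by AP20187 dimerizer at 100 nM; 0% = DMSO with dimerizer and 100% = rapamycin at 8.4 µM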
Dynein transport = dynein cargo transport inhibition | 3617.4 mouse cells, GR-EGFP nuclear translocation imaging; test concentration mostly 20 µM; stimulated with dexamethasone, 1 µM; stronger effect = lower value | z-score, hits read low | 220,000 compounds, 0.47% hits;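 active means plate z-score of nuclear minus cytoplasmic receptor signal below a set negative limit, without overly bright fluorescence or cell loss, cut at about -3.5 in these data, passing the limit was not always enough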;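 further: z-score of nuclear minus cytoplasmic ring GR-EGFP intensity difference per well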
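Buffer or medium – tet-free medium with charcoal-stripped serum · Signal – automated 10x imaging of fixed Hoechst-stained cells · Also added – dexamethasone agonist, 1.0 µM final, for 30 min · Incubation – induction 48 h, compound 1 h, agonist 30 min · Read-out – GR-EGFP nuclear translocation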
Autophagy mod = alters autophagy in cells | MEF GFP-LC3 puncta imaging; test concentration mostly 10 µM | calls only at 10 µM (by protocol) | 190,000 compounds, 0.98% hits | AID 463193;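 active means percentage of spot-positive cells more than 3 SD above its plate mean, without a fluorescence outlier flag or 80% toxicity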;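 further: spot-positive cell cutoff set from DMSO-treated cells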
Dynein inh conf = dynein cargo transport inhibition, confirmation; AID 463116; calls only at 20 µM; 3617.4 GR-EGFP nuclear translocation imaging, dexamethasone-induced; shares compounds with Dynein transport; 1,000 compounds, 69% hits;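 active means inhibition of receptor movement into the nucleus at or above a set limit in both runs, with normal cell brightness and cell count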;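 further: dexamethasone at 1 µM final in well for 30 min; nuclear minus cytoplasmic GR-EGFP mean intensity difference in channel 2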
The depositor's hits bear a star.

Results for O=C(O)c1cc2c(cc1NC(=O)C1CCCC1)OCCO2 ?
HKDC1 inhibitor: -2

How did CN(C)c1ccc(/C=N/NC(=O)CN2CCCCC2)cc1Br do in these assays?
HKDC1 inhibitor: 2

How did Cc1ccc(-n2nnnc2C(Cl)(Cl)c2nnnn2-c2ccc(C)cc2)cc1 do in these assays?
HKDC1 inhibitor: 14; Tb hexokinase: -3; HSV replic up: inactive; PERK inhibitor: 1; Dynein transport: -4.6*; Autophagy mod: inactive; Dynein inh conf: active

How did CN(C(=O)COC(=O)c1ccc(C(C)(C)C)cc1)C1CCS(=O)(=O)C1 (configuration not stated) do in these assays?
HKDC1 inhibitor: -3

How did CC1CCN(S(=O)(=O)c2ccc(C(=O)N3CCCC3C(=O)O)cc2)CC1 (configuration not stated) do in these assays?
HKDC1 inhibitor: 1

Results for O=C(NC1CCCC1)C(c1ccc(F)cc1)N(Cc1ccc(Cl)cc1)C(=O)CCl (configuration not stated) ?
HKDC1 inhibitor: 8; Tb hexokinase: 36; HSV replic up: inactive; PERK inhibitor: 0; Dynein transport: -3.7*; Autophagy mod: active; Dynein inh conf: active

What do the screens show for `Cc1ccc(C2C3CSCC=C3C(C#N)=C(N)C2(C#N)C#N)cc1` (configuration not stated)?
HKDC1 inhibitor: 20; Tb hexokinase: 0; HSV replic up: inconclusive; PERK inhibitor: 1; Dynein transport: -4.1*; Autophagy mod: inactive; Dynein inh conf: inactive

How did COc1ccc(-n2c(-c3ccccc3)nnc2-c2ccc(Cl)cc2)cc1 do in these assays?
HKDC1 inhibitor: 0; Tb hexokinase: -11; HSV replic up: inactive; PERK inhibitor: 1; Dynein transport: 0.58; Autophagy mod: inactive

How did COc1ccc(NC(=O)c2cnc(SC)nc2C)c(OC)c1 do in these assays?
HKDC1 inhibitor: 4

Results for C/C(CCc1ccc2c(c1)OCO2)=N\NC(=O)c1ccccc1 ?
HKDC1 inhibitor: -5; Tb hexokinase: -5; HSV replic up: inactive; PERK inhibitor: 0; Dynein transport: 0.055; Autophagy mod: inactive

Results for O=C(CCl)N(C/C=C/c1ccccc1)c1ccc2c(c1)OCCO2 ?
HKDC1 inhibitor: 28; Tb hexokinase: 0; HSV replic up: inactive; PERK inhibitor: 1; Dynein transport: -4*; Autophagy mod: inactive; Dynein inh conf: active

What do the screens show for `Nc1cccc2c1C(=O)N(C(=O)/C=C/c1cccc(Br)c1)C2=O`?
HKDC1 inhibitor: 33; Tb hexokinase: -11; HSV replic up: inactive; PERK inhibitor: 2; Dynein transport: -4.9*; Dynein inh conf: active

How did COc1ccccc1C(=O)Nc1ccnn1C1CCN(Cc2ncc[nH]2)CC1 do in these assays?
HKDC1 inhibitor: -3

Results for CC1CCN(CC(CS(=O)(=O)c2ccc([N+](=O)[O-])cc2)N2CCC(C)CC2)CC1 (configuration not stated) ?
HKDC1 inhibitor: 1; Tb hexokinase: -6; HSV replic up: inactive; PERK inhibitor: 1; Dynein transport: -4.7*; Dynein inh conf: active

What do the screens show for `O=c1oc(-c2ccco2)nc2ccccc12`?
HKDC1 inhibitor: 5; Tb hexokinase: 1; HSV replic up: inactive; PERK inhibitor: 2; Dynein transport: -3.6*; Autophagy mod: inactive; Dynein inh conf: inactive

How did CCOc1cc(/C=C2/COc3ccccc3C2=O)ccc1OCC(=O)N(C)C do in these assays?
HKDC1 inhibitor: 1; Tb hexokinase: -21; HSV replic up: inactive; PERK inhibitor: 1; Dynein transport: -3.6*; Autophagy mod: inactive; Dynein inh conf: active

How did CC1=NOC(=O)/C1=C/c1ccc(-c2ccc(Cl)cc2)o1 do in these assays?
Tb hexokinase: 11; HSV replic up: inactive; PERK inhibitor: 0; Dynein transport: -0.96; Autophagy mod: inactive

How did COc1ccccc1N(C)S(=O)(=O)c1ccc(Cl)c(C(=O)NNC(=O)c2ccccc2O)c1 do in these assays?
HKDC1 inhibitor: -16

How did CN1CC=C2C(C#N)=C(N)C(C#N)(C#N)C(Cc3ccccc3)C2C1 (configuration not stated) do in these assays?
HKDC1 inhibitor: 6; Tb hexokinase: -4; HSV replic up: inconclusive; PERK inhibitor: 0; Dynein transport: -4.6; Autophagy mod: inconclusive; Dynein inh conf: inactive
